Reference: ChEMBL document CHEMBL2401707, “Potentiating 1-(2-hydroxypropyl)-2-styryl-5-nitroimidazole derivatives against antibacterial agents: design, synthesis and biology analysis” (Eur J Med Chem, 2013)
In brackets after ≈: the same amount, converted by molar mass. Values belong to the molecule of their own block, whether it stands above or below them.

Columns and labels:
Bacillus thuringiensis = test: Antibacterial activity against Bacillus thuringiensis assessed as survival after 24 hrs by MTT assay; format: functional, organism-based
In short: (§1)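 Broth microdilution in Mueller-Hinton broth. Cells grown to mid-log phase, diluted 10000-fold, and 10⁶ to 10⁷ CFU inoculated per well. Incubated 37 °C for 24 h. Drug-containing medium then added to final 40, 10, 2.5 and 0.25 µg/mL. After 12 h, MTT in PBS added; 4 h later medium discarded and formazan dissolved in DMSO. A490 read; at least three replicates.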

Escherichia coli = test: Antibacterial activity against Escherichia coli assessed as survival after 24 hrs by MTT assay; format: functional, organism-based; in short: as §1
Pseudomonas aeruginosa = test: Antibacterial activity against Pseudomonas aeruginosa assessed as survival after 24 hrs by MTT assay; format: functional, organism-based; in short: as §1
Bacillus subtilis = test: Antibacterial activity against Bacillus subtilis assessed as survival after 24 hrs by MTT assay; format: functional, organism-based; in short: as §1
[1] = Cytotoxicity against human macrophages assessed as cell viability after 24 hrs by MTT assay; format: cell-based, Macrophage
In short: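 Human macrophages in DMEM with 10% FBS and antimycotic, 1.8×10⁴ cells/well. Exposed to 160, 40, 10, 2.5 and 0.25 µg/mL compound (added in 10% DMSO) for 24 h at 37 °C, 5% CO₂. MTT (2.5 mg/mL) added for a further 4 h, formazan dissolved in DMSO.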

[2] = Inhibition of Escherichia coli FabH overexpressed in Escherichia coli DH10B using holo-ACP as substrate after 1 min
In short: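 Enzyme was purified by Ni-NTA with imidazole gradient elution and stored in 20 mM Tris pH 7.6, 100 mM NaCl, 1 mM DTT, 20% glycerol. Reaction: 0.5 nM E. coli FabH, 20 mM Na₂HPO₄ pH 7.0, 0.5 mM DTT, 0.25 mM MgCl₂, 2.5 µM holo-ACP, preincubated 1 min. Started with acetyl-CoA, NADH and NADPH mix; ran 19 min. Stopped with ice-cold TCA; ³H incorporation in pellet counted by liquid scintillation. Inhibitors added from DMSO stock, final DMSO ≤2%; IC50 determined.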

[3] = Cytotoxicity against human macrophages assessed as morphological changes at 2.5 to 160 ug/mL after 24 hrs by phase contrast microscopic analysis; format: cell-based; conditions: macrophage
In short: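 Human macrophages exposed for 24 h to 2.5, 10, 40 and 160 µg/mL, Giemsa-stained and examined by phase contrast microscopy. Morphology compared with untreated control cells. The minimum cytotoxic concentration is the level causing a microscopically detectable alteration of normal cell morphology.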

Structure (SMILES): CC(O)Cn1c([N+](=O)[O-])cnc1/C=C/c1ccccc1Br (centres undefined)
IC50 (Bacillus thuringiensis): 11.4 µg/mL (≈ 32.4 µM)
IC50 (Escherichia coli): 63.6 µg/mL (≈ 181 µM)
IC50 (Pseudomonas aeruginosa): 11.1 µg/mL (≈ 31.5 µM)
IC50 (Bacillus subtilis): 6 µg/mL (≈ 17 µM)
CC50 at 24 h [1]: 490 nM

Structure (SMILES): COc1cccc(/C=C/c2ncc([N+](=O)[O-])n2CC(C)O)c1 (centres undefined)
IC50 (Bacillus thuringiensis): 56.2 µg/mL (≈ 185 µM)
IC50 (Escherichia coli): 181 µg/mL (≈ 595 µM)
IC50 (Pseudomonas aeruginosa): 6.7 µg/mL (≈ 22.1 µM)
IC50 (Bacillus subtilis): 25.7 µg/mL (≈ 84.7 µM)
CC50 at 24 h [1]: 1300 nM

Structure (SMILES): CC(O)Cn1c([N+](=O)[O-])cnc1/C=C/c1c(F)cccc1Cl (centres undefined)
IC50 (Bacillus thuringiensis): 6.1 µg/mL (≈ 18.7 µM)
IC50 (Escherichia coli): 119 µg/mL (≈ 365 µM)
IC50 (Pseudomonas aeruginosa): 5.7 µg/mL (≈ 17.5 µM)
IC50 (Bacillus subtilis): 112 µg/mL (≈ 343 µM)
CC50 at 24 h [1]: 710 nM

Structure (SMILES): COc1ccccc1/C=C/c1ncc([N+](=O)[O-])n1CC(C)O (centres undefined)
IC50 (Bacillus thuringiensis): 19.1 µg/mL (≈ 63 µM)
IC50 (Escherichia coli): 78.6 µg/mL (≈ 259 µM)
IC50 (Pseudomonas aeruginosa): 83.8 µg/mL (≈ 276 µM)
IC50 (Bacillus subtilis): 10.5 µg/mL (≈ 34.6 µM)
CC50 at 24 h [1]: 480 nM

IC50 [2]: 78800 nM
Structure (SMILES): Cc1ccc(/C=C/c2ncc([N+](=O)[O-])n2CC(C)O)cc1 (centres undefined)
IC50 (Bacillus thuringiensis): 8.6 µg/mL (≈ 29.9 µM)
IC50 (Escherichia coli): 111 µg/mL (≈ 388 µM)
IC50 (Pseudomonas aeruginosa): 22.8 µg/mL (≈ 79.4 µM)
IC50 (Bacillus subtilis): 8.9 µg/mL (≈ 31 µM)
CC50 at 24 h [1]: 860 nM

Structure (SMILES): CC(O)Cn1c([N+](=O)[O-])cnc1/C=C/c1ccccc1F (centres undefined)
IC50 (Bacillus thuringiensis): 60.3 µg/mL (≈ 207 µM)
IC50 (Escherichia coli): 72.7 µg/mL (≈ 250 µM)
IC50 (Pseudomonas aeruginosa): 39.4 µg/mL (≈ 135 µM)
IC50 (Bacillus subtilis): 3.4 µg/mL (≈ 11.7 µM)
CC50 at 24 h [1]: 1410 nM

IC50 [2]: 8900 nM
Structure (SMILES): CC(O)Cn1c([N+](=O)[O-])cnc1/C=C/c1cccc(F)c1 (centres undefined)
IC50 (Bacillus thuringiensis): 79.2 µg/mL (≈ 272 µM)
IC50 (Escherichia coli): 120 µg/mL (≈ 412 µM)
IC50 (Pseudomonas aeruginosa): 15 µg/mL (≈ 51.5 µM)
IC50 (Bacillus subtilis): 11.8 µg/mL (≈ 40.5 µM)
CC50 at 24 h [1]: 1030 nM

Structure (SMILES): CC(O)Cn1c([N+](=O)[O-])cnc1/C=C/c1ccc(Br)cc1 (centres undefined)
IC50 (Bacillus thuringiensis): 56.2 µg/mL (≈ 160 µM)
IC50 (Escherichia coli): 50.8 µg/mL (≈ 144 µM)
IC50 (Pseudomonas aeruginosa): 15.2 µg/mL (≈ 43.2 µM)
IC50 (Bacillus subtilis): 38 µg/mL (≈ 108 µM)
CC50 at 24 h [1]: 550 nM

IC50 [2]: 5100 nM
Structure (SMILES): CC(O)Cn1c([N+](=O)[O-])cnc1/C=C/c1cccc([N+](=O)[O-])c1 (centres undefined)
IC50 (Bacillus thuringiensis): 20.6 µg/mL (≈ 64.7 µM)
IC50 (Escherichia coli): 38.8 µg/mL (≈ 122 µM)
IC50 (Pseudomonas aeruginosa): 32.7 µg/mL (≈ 103 µM)
IC50 (Bacillus subtilis): 31.1 µg/mL (≈ 97.7 µM)
CC50 at 24 h [1]: 430 nM

Structure (SMILES): CC(O)Cn1c([N+](=O)[O-])cnc1/C=C/c1cccc(Cl)c1 (centres undefined)
IC50 (Bacillus thuringiensis): 21.4 µg/mL (≈ 69.5 µM)
IC50 (Escherichia coli): 86.7 µg/mL (≈ 282 µM)
IC50 (Pseudomonas aeruginosa): 35 µg/mL (≈ 114 µM)
IC50 (Bacillus subtilis): 55.3 µg/mL (≈ 180 µM)
CC50 at 24 h [1]: 520 nM

IC50 [2]: 10800 nM
Structure (SMILES): CC(O)Cn1c([N+](=O)[O-])cnc1/C=C/c1cccc(Br)c1 (centres undefined)
IC50 (Bacillus thuringiensis): 8.2 µg/mL (≈ 23.3 µM)
IC50 (Escherichia coli): 45.4 µg/mL (≈ 129 µM)
IC50 (Pseudomonas aeruginosa): 30.9 µg/mL (≈ 87.7 µM)
IC50 (Bacillus subtilis): 15.3 µg/mL (≈ 43.4 µM)
CC50 at 24 h [1]: 620 nM

Structure (SMILES): CC(O)Cn1c([N+](=O)[O-])cnc1/C=C/c1ccc(Cl)cc1Cl (centres undefined)
IC50 (Bacillus thuringiensis): 18.8 µg/mL (≈ 54.9 µM)
IC50 (Escherichia coli): 111 µg/mL (≈ 325 µM)
IC50 (Pseudomonas aeruginosa): 8.7 µg/mL (≈ 25.4 µM)
IC50 (Bacillus subtilis): 58.1 µg/mL (≈ 170 µM)
CC50 at 24 h [1]: 810 nM

IC50 [2]: 4600 nM
Structure (SMILES): CC(O)Cn1c([N+](=O)[O-])cnc1/C=C/c1ccc([N+](=O)[O-])cc1 (centres undefined)
IC50 (Bacillus thuringiensis): 11.7 µg/mL (≈ 36.8 µM)
IC50 (Escherichia coli): 36.8 µg/mL (≈ 116 µM)
IC50 (Pseudomonas aeruginosa): 5.9 µg/mL (≈ 18.5 µM)
IC50 (Bacillus subtilis): 32.5 µg/mL (≈ 102 µM)
CC50 at 24 h [1]: 410 nM

Structure (SMILES): CC(O)Cn1c([N+](=O)[O-])cnc1/C=C/c1ccc(F)cc1 (centres undefined)
IC50 (Bacillus thuringiensis): 28.1 µg/mL (≈ 96.5 µM)
IC50 (Escherichia coli): 45.3 µg/mL (≈ 156 µM)
IC50 (Pseudomonas aeruginosa): 24.2 µg/mL (≈ 83.1 µM)
IC50 (Bacillus subtilis): 47.1 µg/mL (≈ 162 µM)
CC50 at 24 h [1]: 420 nM

Structure (SMILES): CC(O)Cn1c([N+](=O)[O-])cnc1/C=C/c1ccccc1 (centres undefined)
IC50 (Bacillus thuringiensis): 45.6 µg/mL (≈ 167 µM)
IC50 (Escherichia coli): > 200 µg/mL
IC50 (Pseudomonas aeruginosa): 28 µg/mL (≈ 102 µM)
IC50 (Bacillus subtilis): 78.9 µg/mL (≈ 289 µM)
CC50 at 24 h [1]: 1500 nM

IC50 [2]: 9500 nM
Structure (SMILES): COc1ccc(/C=C/c2ncc([N+](=O)[O-])n2CC(C)O)cc1 (centres undefined)
IC50 (Bacillus thuringiensis): 13.6 µg/mL (≈ 44.8 µM)
IC50 (Escherichia coli): 46.1 µg/mL (≈ 152 µM)
IC50 (Pseudomonas aeruginosa): 42.8 µg/mL (≈ 141 µM)
IC50 (Bacillus subtilis): 12.3 µg/mL (≈ 40.6 µM)
CC50 at 24 h [1]: 560 nM

IC50 [2]: 6300 nM
Structure (SMILES): NC[C@H]1O[C@H](O[C@H]2[C@H](O)[C@@H](O[C@H]3O[C@H](CO)[C@@H](O)[C@H](N)[C@H]3O)[C@H](N)C[C@@H]2N)[C@H](O)[C@@H](O)[C@@H]1O [KANAMYCIN]
IC50 (Bacillus thuringiensis): 9.5 µg/mL (≈ 19.6 µM)
IC50 (Escherichia coli): 47.3 µg/mL (≈ 97.6 µM)
IC50 (Pseudomonas aeruginosa): 6.8 µg/mL (≈ 14 µM)
IC50 (Bacillus subtilis): 8.9 µg/mL (≈ 18.4 µM)

IC50 [2]: 11500 nM
Structure (SMILES): CC(O)Cn1c([N+](=O)[O-])cnc1/C=C/c1ccccc1Cl (centres undefined)
IC50 (Escherichia coli): 56.3 µg/mL (≈ 183 µM)
IC50 (Pseudomonas aeruginosa): 15.4 µg/mL (≈ 50 µM)
IC50 (Bacillus subtilis): 7.5 µg/mL (≈ 24.4 µM)
CC50 at 24 h [1]: 480 nM

Structure (SMILES): CC(O)Cn1c([N+](=O)[O-])cnc1/C=C/c1ccc(Cl)cc1 (centres undefined)
IC50 (Bacillus thuringiensis): 52.5 µg/mL (≈ 171 µM)
IC50 (Escherichia coli): 102 µg/mL (≈ 331 µM)
IC50 (Pseudomonas aeruginosa): 17.6 µg/mL (≈ 57.2 µM)
IC50 (Bacillus subtilis): 79.5 µg/mL (≈ 258 µM)
CC50 at 24 h [1]: 980 nM

Structure (SMILES): CC(O)Cn1c([N+](=O)[O-])cnc1/C=C/c1ccc(N(C)C)cc1 (centres undefined)
IC50 (Bacillus thuringiensis): > 200 µg/mL
IC50 (Escherichia coli): 108 µg/mL (≈ 342 µM)
IC50 (Pseudomonas aeruginosa): 75 µg/mL (≈ 237 µM)
IC50 (Bacillus subtilis): 56.5 µg/mL (≈ 179 µM)
CC50 at 24 h [1]: 680 nM

IC50 [2]: 11000 nM
Structure (SMILES): CC(O)Cn1c([N+](=O)[O-])cnc1/C=C/c1ccccc1[N+](=O)[O-] (centres undefined)
IC50 (Bacillus thuringiensis): 72.9 µg/mL (≈ 229 µM)
IC50 (Escherichia coli): 40.3 µg/mL (≈ 127 µM)
IC50 (Pseudomonas aeruginosa): 7.4 µg/mL (≈ 23.2 µM)
IC50 (Bacillus subtilis): 12.3 µg/mL (≈ 38.6 µM)
CC50 at 24 h [1]: 1090 nM
Activity [3]: Non-toxic

IC50 [2]: 43200 nM
Structure (SMILES): CC(O)Cn1c([N+](=O)[O-])cnc1/C=C/c1ccc2ccccc2c1 (centres undefined)
IC50 (Bacillus thuringiensis): 52.2 µg/mL (≈ 161 µM)
IC50 (Escherichia coli): 108 µg/mL (≈ 335 µM)
IC50 (Pseudomonas aeruginosa): 42.1 µg/mL (≈ 130 µM)
IC50 (Bacillus subtilis): 23.5 µg/mL (≈ 72.7 µM)
CC50 at 24 h [1]: 790 nM
